A selection: hits, their analogues and other compounds. The true share with any hit is near 1.8%.
NPY-Y1 PAM-ag: NPY-Y1 receptor potentiators or agonists, primary screen, cell-based. Neuropeptide Y receptor type 1 (Homo sapiens), P25929. NPY-Y1 expressing cells, potentiator/agonist activation. activation, % at 3.6 µM. actives 0.37% (n = 220,000). AID 1304, 2008; in the data active = activation above about 33%, passing the limit was not always enough;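 also: cells stimulated with NPY at EC10 then isoproterenol at EC100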
NPY-Y2 PAM-ag: NPY-Y2 potentiators or agonists, primary screen, cell-based; activation, % at 3.6 µM; Neuropeptide Y receptor type 2 (Homo sapiens), P49146; actives 0.45% (n = 220,000); cells expressing NPY-Y2, potentiator/agonist read-out; AID 1359, 2008; in the data active = activation above about 27%;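 also: cells stimulated with NPY near EC25 plus isoproterenol at EC100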
Target sequence (P49146 whole entry, looked up): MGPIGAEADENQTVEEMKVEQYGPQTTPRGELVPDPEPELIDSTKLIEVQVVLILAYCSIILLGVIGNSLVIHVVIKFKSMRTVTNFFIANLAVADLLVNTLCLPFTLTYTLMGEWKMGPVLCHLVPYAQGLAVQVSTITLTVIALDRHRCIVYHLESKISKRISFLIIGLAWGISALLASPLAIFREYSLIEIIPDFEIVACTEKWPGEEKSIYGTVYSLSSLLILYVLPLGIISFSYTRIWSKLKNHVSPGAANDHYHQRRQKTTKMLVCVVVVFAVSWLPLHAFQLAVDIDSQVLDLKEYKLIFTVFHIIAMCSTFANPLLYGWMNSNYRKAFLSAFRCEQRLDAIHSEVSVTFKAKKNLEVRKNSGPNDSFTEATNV
NPY-Y1 antag: NPY-Y1 receptor antagonists, primary screen, cell-based; actives 1% (n = 200,000); HEK293-CNG Y1 cells, membrane potential fluorescence; NPY at EC95, then isoproterenol; Neuropeptide Y receptor type 1 (Homo sapiens), P25929; inhibition, % at 3.6 µM; AID 1040, 2008;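 active = inhibition above the campaign mean inhibition of all tested compounds plus 3 SD, cut at about 20% in these data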
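Assay system: HEK293 Y1/CNG channel cell line; Doses: single compound dose of 3.6 µM, 0.4% DMSO; Timing: dye 3 h, compound 60 min room temperature, stimulation 45 min; Technique: Membrane-potential fluorescent dye readout; Measure: % inhibition of NPY effect.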
NPY Y2 blocker: NPY-Y2 receptor antagonists, primary screen, cell-based; inhibition, % at 2.7 µM; Neuropeptide Y receptor type 2 (Homo sapiens), P49146; NPY-Y2 expressing cells, antagonist mode; actives 0.99% (n = 140,000); in the data active = inhibition above about 17%
Numbers stand for hits; n = inactive; x = no result shown.

SMILES	NPY-Y1 PAM-ag	NPY-Y2 PAM-ag	NPY-Y1 antag	NPY Y2 blocker
CC(Sc1nnc(-c2ccc(Cl)cc2Cl)n1Cc1ccccc1)C(=O)Nc1nccs1 (stereo not given)	n	n	25.9	29.3
CC(=O)ON1C(C)(C)Cc2noc(N)c2C1(C)C	56.2	55.0	n	n
CC1COC(=O)C(NNc2ccc(Cl)c(Cl)c2)=N1 (stereo not given)	n	n	n	x
C1CCN(c2nc(N3CCCC3)nc(N3CCNCC3)n2)C1	79.4	69.1	n	n
C=CCn1c(SCc2cc(C(C)=O)ccc2OCC)nc2ccccc2c1=O	n	n	26.8	25.1
COC(=O)C1=C(Nc2ccc(C)cc2)C=C(C)C(C(=O)OC)C1c1ccc(OC)cc1 (stereo not given)	n	n	29.5	23.1
Cc1ccc(OCCn2c(NC(=O)c3ccco3)nc3ccccc32)cc1	n	n	n	20.2
CC1CC(C)CN(C(=O)c2ccc3c(c2NCCO)C(=O)c2ccccc2C3=O)C1 (stereo not given)	55	49	n	n
CC1(C)Cc2c(cnn2-c2ccccc2)C(=O)/C1=N\NC(=O)c1ccccc1N	n	n	n	n
COc1cccc(-n2c(SCC(N)=O)nnc2-c2ccncc2)c1	n	n	n	n
Cn1c(C(=O)NCc2ccccn2)cc2c(=O)n(C)c3ccccc3c21	37.0	42.2	n	n
Cc1ccc(-n2cc(CNCCc3cscn3)c(-c3ccc(F)cc3)n2)cc1	n	n	n	x
O=c1cc(NCCCO)c2ccccc2o1	110.3	71.8	n	n
O=C(N/N=C/c1ccc(Cl)cc1)c1sccc1OCc1ccc(F)cc1	n	n	109.3	113.4
O=c1[nH]cnc2c1N=C(c1cccc([N+](=O)[O-])c1)CC(c1ccccc1)N2 (stereo not given)	n	n	n	x
Cn1cccc1CNC(=S)Nc1ccccc1F	n	n	n	x
COc1ccc(CCNC(=O)c2ccc(CN3CCC(Cc4ccccc4)CC3)cc2)cc1	n	n	n	n
CC(=O)Nc1nc(SCC(=O)Nc2nnc(C)s2)[nH]c(=O)c1NC(=O)c1cccs1	n	n	n	x
CCNc1nc(NC(C)C)nc(SCCOC(=O)c2ccccc2)n1	n	n	n	n
COc1ccc(N2CCN(c3oc(COc4ccc(Cl)cc4)nc3C#N)CC2)cc1	n	n	49	24
NNc1nc(-c2ccccc2Cl)nc2sc3c(c12)CCCC3	n	n	n	n
CC1CCCCN1S(=O)(=O)c1ccc(C(=O)Nc2nnc(-c3ccccc3Cl)o2)cc1 (stereo not given)	95	99	n	n
O=C(Cn1cc([N+](=O)[O-])nc1[N+](=O)[O-])N1CCN(c2ccccc2)CC1	n	n	n	x
N#Cc1c(Oc2ccc3ccccc3c2)sc(C(=O)c2ccccc2)c1N	n	n	n	n
Nc1c(C(O)(C(F)(F)F)C(F)(F)F)cc(C(O)(C(F)(F)F)C(F)(F)F)c2ccccc12	48.4	77.3	n	n
SMILES	NPY-Y1 PAM-ag	NPY-Y2 PAM-ag	NPY-Y1 antag	NPY Y2 blocker
O=C(Cc1c[nH]c2ccccc12)NCc1ccc(Cl)cc1Cl	n	n	n	n
N#Cc1nc(COc2ccc(Br)cc2)oc1N1CCCCCC1	n	n	n	n
CCCn1c(=N)c(C(=O)NCc2ccc3c(c2)OCO3)cc2c(=O)n3cccc(C)c3nc21	n	n	n	n
CC1CCCC(NC(=O)C2c3ccccc3C(=O)N2Cc2cccs2)C1C (stereo not given)	n	n	34.6	24.6
C=CCn1c(SCc2c(C)noc2C)nc2sc(C)c(C)c2c1=O	n	n	21.1	17.5
Cc1cccc(OCCn2c(-c3ccco3)nc3ccccc32)c1	n	n	26.2	20.3
CCOC(=O)Cn1c(=O)oc2cc(S(=O)(=O)NC3CCCc4ccccc43)ccc21 (stereo not given)	63	37	n	n
COc1ccc(NC(=S)NNC(=S)Nc2cccc(C(F)(F)F)c2)cc1	43	n	x	x
O=C(Nc1ccccc1-c1ccccc1)c1ccc(Cl)c([N+](=O)[O-])c1	71.4	29.1	n	n
Cc1sc2c(c1C)c(=O)nc1scc(C)n12	n	n	n	n
Cc1cc([N+](=O)[O-])cc(C)c1OCC(=O)N/N=C/c1ccc(OC(=O)c2ccccc2Br)cc1	n	n	n	n
COc1ccc(OCC(=O)NNC(=O)c2cccc(S(=O)(=O)N(C)C)c2)cc1	n	n	n	n
CCCNCC(O)COc1ccccc1C(=O)CCc1ccccc1 (stereo not given)	98.6	87.2	n	n

Screening results (PubChem BioAssay)
